Results as given in ChEMBL document CHEMBL3751842, “Novel triazolothiadiazines act as potent anticancer agents in liver cancer cells through Akt and ASK-1 proteins” (Bioorg Med Chem, 2016).
Activity calls are given as the source filed them. The rule behind the calls is not given here.

How the values were obtained:
[1] = Cytotoxicity against human HuH7 cells assessed as growth inhibition after 72 hrs by sulforhodamine B assay; assay type: functional, cell-based, Huh-7
Summary of the method: (§1)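 Cells were grown at 37°C, 5% CO2 in DMEM with 10% FBS. They were seeded at 1000–3000 cells/well, grown 24 h, then exposed to compound at 2.5–40 µM for 72 h. Cells were fixed in 10% TCA for 1 h at 4°C, stained with 0.4% SRB in 1% acetic acid for 10 min, and the dye solubilized in 10 mM Tris. Absorbance was read at 515 nm; runs were in triplicate; IC50 was calculated, with fits of R2 0.8–1 accepted.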

[2] = Cytotoxicity against human SNU475 cells assessed as growth inhibition after 72 hrs by sulforhodamine B assay; assay type: functional, cell-based, SNU-475; summary of the method: as §1
[3] = Cytotoxicity against human Hep3B cells assessed as growth inhibition after 72 hrs by sulforhodamine B assay; assay type: functional, cell-based, Hep 3B2; summary of the method: as §1
MCF7 = test: Cytotoxicity against human MCF7 cells assessed as growth inhibition after 72 hrs by sulforhodamine B assay; assay type: functional, cell-based; summary of the method: as §1
[4] = Cytotoxicity against human HCT116 cells assessed as growth inhibition after 72 hrs by sulforhodamine B assay; assay type: functional, cell-based, HCT-116; summary of the method: as §1
HepG2 = test: Cytotoxicity against human HepG2 cells assessed as growth inhibition after 72 hrs by sulforhodamine B assay; assay type: functional, cell-based; summary of the method: as §1
[5] = Cytotoxicity against human FOCUS cells assessed as growth inhibition after 72 hrs by sulforhodamine B assay; assay type: functional, cell-based; summary of the method: as §1
[6] = Cytotoxicity against human Mahlavu cells assessed as growth inhibition after 72 hrs by sulforhodamine B assay; assay type: functional, cell-based; summary of the method: as §1
Huh-7 [7] = test: Induction of apoptosis in human HuH7 cells assessed as nuclear condensation at 10 uM after 48 hrs by Hoechst 33258 staining-based immunofluorescence microscopy; assay type: functional, cell-based
Summary of the method: (§2)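 Cells on coverslips were incubated overnight, then treated with 10 µM compound or DMSO for 48 h. They were washed in ice-cold PBS, fixed in cold methanol for 10 min, and stained with 1 µg/mL Hoechst 33258 for 5 min in the dark. Nuclei were examined by fluorescence microscopy with a 40x objective.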

Huh-7 [8] = test: Induction of apoptosis in human HuH7 cells assessed as horseshoe nuclear structure at 10 uM after 48 hrs by Hoechst 33258 staining-based immunofluorescence microscopy; assay type: functional, cell-based; summary of the method: as §2
Huh-7 [9] = test: Cytotoxicity against human HuH7 cells assessed as cell impedance at IC25 to IC100 measured every 30 mins for 72 hrs by RT-CES assay; assay type: functional, cell-based; settings: TDE = time-dependent effect
Summary of the method: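 Huh7 cells were seeded at 1000–5000 cells/well on electrode plates. […] Impedance was read as cell index every 10 min for the first 24 h, then every 30 min, over 72 h. Data were normalized to DMSO; inhibition (%) = [1 − (CI treated/CI DMSO)] × 100. Each experiment was run at least three times.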

[10] = Homo sapiens, Huh-7, 72 h, read-out: IC50
[11] = Homo sapiens, SNU-475, 72 h, read-out: IC50
[12] = Homo sapiens, Hep3B, 72 h, read-out: IC50
[13] = Homo sapiens, MCF7, 72 h, read-out: IC50
[14] = Homo sapiens, HCT-116, 72 h, read-out: IC50
[15] = Homo sapiens, Mahlavu, 72 h, read-out: IC50
[16] = Homo sapiens, HepG2, 72 h, read-out: IC50
[17] = Homo sapiens, FOCUS, 72 h, read-out: IC50

CC(C)Cc1ccc(C(C)c2n[nH]c(=S)n2N)cc1 (centres undefined)
IC50 [1, 10]: 23 µM
IC50 [2, 11]: 11.7 µM
IC50 [3, 12]: 13.1 µM
IC50 (MCF7; [13]): 16.1 µM
IC50 [4, 14]: 27.4 µM
IC50 (HepG2; hepg2): Not Active
IC50 ([5]; focus): Not Active
IC50 [6, 15]: 16.2 µM

CC(C)Cc1ccc(C(C)c2nnc3n2N=C(c2ccccc2)CS3)cc1 (centres undefined)
IC50 [1, 10]: 6.1 µM
IC50 (MCF7; [13]): 9.7 µM
IC50 [4, 14]: 7.6 µM

CC(c1ccc(-c2ccccc2)c(F)c1)c1nnc2n1N=C(c1ccc(OC(F)(F)F)cc1)CS2 (centres undefined)
IC50 [1, 10]: 8.4 µM
IC50 (MCF7; [13]): 4.8 µM
IC50 [4, 14]: 5.4 µM

COc1ccc2cc([C@H](C)C(=O)O)ccc2c1 [NAPROXEN]
IC50 ([1]; huh-7): Not Active
IC50 ([2]; snu-475): Not Active
IC50 ([3]; hep 3b2): Not Active
IC50 (MCF7; mcf7): Not Active
IC50 ([4]; hct-116): Not Active
IC50 (HepG2; hepg2): Not Active
IC50 ([5]; focus): Not Active
IC50 ([6]; mahlavu): Not Active

CC(C)Cc1ccc(C(C)c2nnc3n2N=C(c2ccc(Cl)cc2)CS3)cc1 (centres undefined)
IC50 [1, 10]: 5.7 µM
IC50 (MCF7; [13]): 8.8 µM
IC50 [4, 14]: 6.7 µM

CC(C)Cc1ccc(C(C)C(=O)O)cc1 (centres undefined) [IBUPROFEN]
IC50 [1, 10]: 37.2 µM
IC50 ([2]; snu-475): Not Active
IC50 ([3]; hep 3b2): Not Active
IC50 (MCF7; mcf7): Not Active
IC50 ([4]; hct-116): Not Active
IC50 (HepG2; hepg2): Not Active
IC50 ([5]; focus): Not Active
IC50 ([6]; mahlavu): Not Active

COc1ccc(C2=Nn3c(nnc3C(C)c3ccc4cc(OC)ccc4c3)SC2)cc1 (centres undefined)
IC50 [1, 10]: 8.5 µM
IC50 (MCF7; [13]): 6.6 µM
IC50 [4, 14]: 6.5 µM

CC(c1ccc(-c2ccccc2)c(F)c1)c1nnc2n1N=C(c1ccc(F)cc1)CS2 (centres undefined)
IC50 [1, 10]: 4.9 µM
Activity (Huh-7 [7]): Active
IC50 [2, 11]: 6.6 µM
IC50 [3, 12]: 2.6 µM
IC50 (MCF7; [13]): 8.1 µM
IC50 [4, 14]: 10.5 µM
Activity (Huh-7 [8]): Active
IC50 (HepG2; [16]): 5.1 µM
Activity (Huh-7 [9]): tde
IC50 [5, 17]: 3.5 µM
IC50 [6, 15]: 7.4 µM

CC(C)Cc1ccc(C(C)c2nnc3n2N=C(c2ccc(Cl)cc2Cl)CS3)cc1 (centres undefined)
IC50 [1, 10]: 7.5 µM
IC50 (MCF7; [13]): 11.8 µM
IC50 [4, 14]: 11.1 µM

CC(c1ccc(-c2ccccc2)c(F)c1)c1nnc2n1N=C(c1ccccc1)CS2 (centres undefined)
IC50 [1, 10]: 6.7 µM
IC50 (MCF7; [13]): 7.4 µM
IC50 [4, 14]: 9.7 µM

CC[C@@]1(O)C(=O)OCc2c1cc1n(c2=O)Cc2cc3ccccc3nc2-1 [CAMPTOTHECIN]
IC50 [1, 10]: ≤ 0.1 µM
IC50 [2, 11]: < 1 µM
IC50 [3, 12]: < 1 µM
IC50 (MCF7; [13]): ≤ 0.1 µM
IC50 [4, 14]: ≤ 0.1 µM
IC50 (HepG2; [16]): < 1 µM
IC50 [5, 17]: < 1 µM
IC50 [6, 15]: < 1 µM

COc1ccc2cc(C(C)c3nnc4n3N=C(c3ccc(Cl)cc3Cl)CS4)ccc2c1 (centres undefined)
IC50 [1, 10]: 10.7 µM
IC50 (MCF7; [13]): 14.6 µM
IC50 [4, 14]: 14 µM

CC(C)Cc1ccc(C(C)c2nnc3n2N=C(c2ccc(F)cc2)CS3)cc1 (centres undefined)
IC50 [1, 10]: 7.8 µM
IC50 (MCF7; [13]): 8.9 µM
IC50 [4, 14]: 12.4 µM

COc1ccc2cc(C(C)c3nnc4n3N=C(c3ccc([N+](=O)[O-])cc3)CS4)ccc2c1 (centres undefined)
IC50 [1, 10]: 14.7 µM
IC50 (MCF7; [13]): 18.8 µM
IC50 [4, 14]: 15.1 µM

CC(C(=O)O)c1ccc(-c2ccccc2)c(F)c1 (centres undefined) [FLURBIPROFEN]
IC50 ([1]; huh-7): Not Active
IC50 ([2]; snu-475): Not Active
IC50 ([3]; hep 3b2): Not Active
IC50 (MCF7; mcf7): Not Active
IC50 ([4]; hct-116): Not Active
IC50 (HepG2; hepg2): Not Active
IC50 ([5]; focus): Not Active
IC50 ([6]; mahlavu): Not Active

CC(c1ccc(-c2ccccc2)c(F)c1)c1n[nH]c(=S)n1N (centres undefined)
IC50 [1, 10]: 43.1 µM
IC50 ([2]; snu-475): Not Active
IC50 ([3]; hep 3b2): Not Active
IC50 (MCF7; mcf7): Not Active
IC50 ([4]; hct-116): Not Active
IC50 (HepG2; [16]): 21.4 µM
IC50 ([5]; focus): Not Active
IC50 ([6]; mahlavu): Not Active

COc1ccc2cc(C(C)c3nnc4n3N=C(c3ccc(Cl)cc3)CS4)ccc2c1 (centres undefined)
IC50 [1, 10]: 5.6 µM
IC50 (MCF7; [13]): 10.1 µM
IC50 [4, 14]: 8.8 µM

COc1ccc2cc(C(C)c3nnc4n3N=C(c3ccc(C)cc3)CS4)ccc2c1 (centres undefined)
IC50 [1, 10]: 8.2 µM
IC50 (MCF7; [13]): 11 µM
IC50 [4, 14]: 10.2 µM

COc1ccc2cc(C(C)c3nnc4n3N=C(c3ccc(OC(F)(F)F)cc3)CS4)ccc2c1 (centres undefined)
IC50 [1, 10]: 16 µM
IC50 (MCF7; [13]): 8.8 µM
IC50 [4, 14]: 11.7 µM

COc1ccc2cc(C(C)c3n[nH]c(=S)n3N)ccc2c1 (centres undefined)
IC50 [1, 10]: 40.8 µM
IC50 [2, 11]: 15.9 µM
IC50 [3, 12]: 1.9 µM
IC50 (MCF7; [13]): 22.3 µM
IC50 [4, 14]: 20.2 µM
IC50 (HepG2; [16]): 40 µM
IC50 ([5]; focus): Not Active
IC50 ([6]; mahlavu): Not Active

CC(c1ccc(-c2ccccc2)c(F)c1)c1nnc2n1N=C(c1ccc(Br)cc1)CS2 (centres undefined)
IC50 [1, 10]: 5 µM
Activity (Huh-7 [7]): inactive
IC50 [2, 11]: 7 µM
IC50 [3, 12]: 1.5 µM
IC50 (MCF7; [13]): 7.4 µM
IC50 [4, 14]: 7.1 µM
Activity (Huh-7 [8]): inactive
IC50 (HepG2; [16]): 3.7 µM
Activity (Huh-7 [9]): tde
IC50 [5, 17]: 8.5 µM
IC50 [6, 15]: 6.2 µM

Cc1ccc(C2=Nn3c(nnc3C(C)c3ccc(-c4ccccc4)c(F)c3)SC2)cc1 (centres undefined)
IC50 [1, 10]: 7.2 µM
IC50 (MCF7; [13]): 5 µM
IC50 [4, 14]: 4.8 µM

COc1ccc2cc(C(C)c3nnc4n3N=C(c3ccc(C(F)(F)F)cc3)CS4)ccc2c1 (centres undefined)
IC50 [1, 10]: 14.8 µM
IC50 (MCF7; [13]): 6.9 µM
IC50 [4, 14]: 10.8 µM

COc1ccc2cc(C(C)c3nnc4n3N=C(c3ccc(F)cc3)CS4)ccc2c1 (centres undefined)
IC50 [1, 10]: 7 µM
IC50 (MCF7; [13]): 15.8 µM
IC50 [4, 14]: 13.1 µM

CC(c1ccc(-c2ccccc2)c(F)c1)c1nnc2n1N=C(c1ccc(Cl)cc1Cl)CS2 (centres undefined)
IC50 [1, 10]: 3.7 µM
Activity (Huh-7 [7]): Active
IC50 [2, 11]: 4.7 µM
IC50 [3, 12]: 4.2 µM
IC50 (MCF7; [13]): 7.6 µM
IC50 [4, 14]: 6.9 µM
Activity (Huh-7 [8]): Active
IC50 (HepG2; [16]): 8.6 µM
Activity (Huh-7 [9]): tde
IC50 [5, 17]: 5.4 µM
IC50 [6, 15]: 6.6 µM

CC(C)Cc1ccc(C(C)c2nnc3n2N=C(c2ccc(C(F)(F)F)cc2)CS3)cc1 (centres undefined)
IC50 [1, 10]: 8.4 µM
IC50 (MCF7; [13]): 4.2 µM
IC50 [4, 14]: 6.5 µM

CC(C)Cc1ccc(C(C)c2nnc3n2N=C(c2ccc([N+](=O)[O-])cc2)CS3)cc1 (centres undefined)
IC50 ([1]; huh-7): Not Active
IC50 (MCF7; mcf7): Not Active
IC50 ([4]; hct-116): Not Active

COc1ccc2cc(C(C)c3nnc4n3N=C(c3ccc(Br)cc3)CS4)ccc2c1 (centres undefined)
IC50 [1, 10]: 9.3 µM
IC50 (MCF7; [13]): 11.5 µM
IC50 [4, 14]: 11.7 µM

CC(c1ccc(-c2ccccc2)c(F)c1)c1nnc2n1N=C(c1ccc(C(F)(F)F)cc1)CS2 (centres undefined)
IC50 [1, 10]: 9.4 µM
IC50 (MCF7; [13]): 4.3 µM
IC50 [4, 14]: 6.1 µM

COc1ccc2cc(C(C)c3nnc4n3N=C(c3ccccc3)CS4)ccc2c1 (centres undefined)
IC50 [1, 10]: 5.7 µM
IC50 (MCF7; [13]): 11.7 µM
IC50 [4, 14]: 8.9 µM
